# Published values of several laboratories.
# Each line is one published result; the experiments were not run side by side.
# Target: Focal adhesion kinase 1 (PTK2, Homo sapiens, UniProt Q05397)
Structure (SMILES),assay,setting,remaining binding [%]
CN(C)c1nccc(-c2cnn3ncccc23)n1,binding,1 µM,79
Cc1cc(-c2cc(C(F)(F)F)ccc2O[C@H]2C[C@@]2(CNS(=O)(=O)c2ccc([N+](=O)[O-])cc2)c2ccc(F)cc2F)[nH]n1,"cell-free assay, competition with immobilised ligand",0.3 µM,22
COc1cnc(Nc2cccc(S(N)(=O)=O)c2)nc1N1CCN(c2ccccc2)C(=O)C1,"binding, competition with immobilised ligand",1 µM,99
O=C(NCCCN1CCOCC1)c1ccc(Nc2nccc(-c3cc4ccccc4s3)n2)cc1,"binding, competition with immobilised ligand",1 µM,100
C[C@@H](c1ccc(-n2cnc3c(N)ncnc32)cc1)N1CCc2nn(C)c(Cc3ccccc3)c2C1=O,"binding, competition with immobilised ligand",0.1 µM,87
O=C(c1ccc(Nc2nccc(-c3cc4ccccc4s3)n2)cc1)N1CCC(N2CCCC2)CC1,"binding, competition with immobilised ligand",1 µM,81
CC(=O)C1=C(C)N(c2cccc(C(F)(F)F)c2)C(=O)N[C@@H]1c1ccc(C#N)nc1,"cell-free assay, competition with immobilised ligand",1 µM,100
CN(CCCC(F)(F)F)c1nccc(-c2cnn3ncccc23)n1,binding,1 µM,100
O=C(NCC1CCOCC1)c1n[nH]cc1NC(=O)c1c(F)cccc1F,"binding, competition with immobilised ligand",1 µM,100
CCN1CCN(Cc2ccc(C(=O)Nc3ccc(C)c(Oc4ccc5c(c4)CC(=O)N5)c3)cc2C(F)(F)F)CC1,"binding, competition with immobilised ligand",1 µM,77
CN(C)c1nccc(-c2cnc3ncccn23)n1,binding,1 µM,100
CCOCCn1cc(C(=O)Nc2ccc(-n3nc(-c4cccnc4)cc3C(F)(F)F)cn2)ccc1=O,"cell-free assay, competition with immobilised ligand",1 µM,100
C[C@@H]1CN(c2ccc3ncc(-c4ccc5[nH]nc(C6CC6)c5c4)n3n2)C[C@H](C)O1,"binding, competition with immobilised ligand",0.5 µM,100
O=C(N[C@H]1CCCCC/C=C\C2C[C@@]2(C(=O)O)NC(=O)[C@@H]2C[C@@H](Oc3ccncc3)CN2C1=O)OC1CCCC1 (some centres unmarked),"binding, competition with immobilised ligand",1 µM,97
C[C@H]1CCN(c2nccc(-c3cnn4ncccc34)n2)C1,binding,1 µM,100
CCS(=O)(=O)c1cc2cc(C[C@@](O)(CC(C)(C)c3ccc(F)cc3C(N)=O)C(F)(F)F)[nH]c2cn1,"cell-free assay, competition with immobilised ligand",1 µM,100
c1cncc(-c2cccc(Nc3nccc(NC4CCCCC4)n3)c2)c1,"binding, competition with immobilised ligand",10 µM,67
COc1cc(-c2cn(C3CCc4ccccc4N(CC(F)(F)F)C3=O)nn2)ccc1-n1ccc(C)n1 (centres unmarked),"cell-free assay, competition with immobilised ligand",1 µM,100
CC(C)(C)c1ccc(-c2nc(CBr)nn2-c2cccc(O)c2)cc1,"cell-free assay, competition with immobilised ligand",10 µM,88
O=C(NCc1ncc(C(F)(F)F)cc1Cl)c1ccc2c(c1)C1(CCS(=O)(=O)CC1)[C@@H](C1CC1)N2S(=O)(=O)c1ccc(F)cc1,"cell-free assay, competition with immobilised ligand",1 µM,95
C=CC(=O)N1CCC(C(=O)NCC(=O)N2CCN(c3nc(-c4cnc(N)nc4C(F)F)nc(N4CCOCC4)n3)CC2)CC1,"binding, competition with immobilised ligand",1 µM,100
O=C1CCc2cc(Nc3cc(OC4CCOCC4)c([N+](=O)[O-])cc3Cl)ccc2N1,"cell-free assay, competition with immobilised ligand",1 µM,100
Cc1cnc(Nc2ccc(C(=O)N3CCC(N4CCCC4)CC3)cc2)nc1-c1cc2ccccc2s1,"binding, competition with immobilised ligand",1 µM,100
